# This is a sample that favours compounds with a hit; in the whole collection about 3.9% have one here.
# TAAR1 antagonist: human TAAR1 antagonists, primary screen, Fluo-8 calcium fluorescence, CHO RD-HGA16 cells; antagonist; 360,000 compounds, 1.5% hits; inhibition, % at 3 µM; AID 624466, 2012;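 active means inhibition above a per-plate cutoff, the mean inhibition of test compounds on that plate plus 3 SD, cut at about 49% in these data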;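 further: 0% = DMSO plus EC80 beta-PEA response and 100% = DMSO alone without agonist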
#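 Assay system: RD-HGA16 CHO cells with stable hTAAR1 and Gα16 / Reagent: EC80 β-phenethylamine stimulus / Doses: 3 µM, single point / Timing: dye loading 75 min at 37 °C, then 30 min room temperature / Measured by: Fluo-8 intracellular calcium dye fluorescence, real-time kinetic reads / Controls: vehicle wells and EC80 agonist wells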
# HTR2A ag: mouse Htr2a agonists via beta-arrestin recruitment, primary screen, cell-based, luminescence. 360,000 compounds, 0.66% hits. activation, % at 7.6 µM. AID 624169, 2012. 5-hydroxytryptamine receptor 2A (Mus musculus), P35363. CHO-K1 mHTR2A beta-arrestin complementation; percent of 30 µM serotonin response;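 active means activation above a run cutoff, the mean activation of all tested compounds plus 3 SD, cut at about 14% in these data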;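 further: 0% = plate median of compound wells and 100% = 30 µM serotonin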
# CHRM1 agonist: human M1 muscarinic receptor agonists, primary screen, Fluo-8 calcium fluorescence, CHO-K1 cells, HTS; activation, % at 3 µM; CHO-K1 hM1, agonist mode; 0% DMSO, 100% acetylcholine EC100; Muscarinic acetylcholine receptor M1 (Homo sapiens), P11229; 360,000 compounds, 0.33% hits;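 active means activation above the run's mean compound activation plus 3 SD, cut at about 16% in these data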;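 further: peak over basal fluorescence ratio within a 140 s kinetic read after compound addition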
# Target sequence (P11229 whole entry, looked up): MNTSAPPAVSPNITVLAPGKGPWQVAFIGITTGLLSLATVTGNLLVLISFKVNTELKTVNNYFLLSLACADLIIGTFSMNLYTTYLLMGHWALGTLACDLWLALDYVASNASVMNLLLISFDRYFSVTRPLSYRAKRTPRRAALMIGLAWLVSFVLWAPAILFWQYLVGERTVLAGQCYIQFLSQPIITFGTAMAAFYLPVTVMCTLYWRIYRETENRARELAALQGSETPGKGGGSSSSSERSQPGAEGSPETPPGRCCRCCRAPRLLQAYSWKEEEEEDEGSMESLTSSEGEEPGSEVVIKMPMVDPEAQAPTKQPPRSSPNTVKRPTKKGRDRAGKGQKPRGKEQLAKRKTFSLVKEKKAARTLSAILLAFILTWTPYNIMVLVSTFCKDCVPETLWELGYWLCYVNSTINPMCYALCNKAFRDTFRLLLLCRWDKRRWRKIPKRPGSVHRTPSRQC
# M1 antag: human M1 muscarinic receptor antagonists, primary screen, CHO-K1 cells, Fluo-8 calcium fluorescence, 1536-well | Muscarinic acetylcholine receptor M1 (Homo sapiens), P11229 | CHO-K1 hM1, ACh EC80 antagonist | inhibition, % at 3 µM | 360,000 compounds, 1.3% hits;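 active means percent inhibition above its own plate's cutoff, namely the mean of that plate's compound wells plus 3 SD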;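 further: peak over basal fluorescence ratio during 140 s after agonist addition; 0% = ACh EC80 plus DMSO and 100% = DMSO alone without agonist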
# CHRM1 PAM: human M1 muscarinic receptor positive allosteric modulators, primary screen, CHO-K1 cells, Fluo-8 calcium fluorescence, 1536-well | Muscarinic acetylcholine receptor M1 (Homo sapiens), P11229 | CHO-K1 hM1, ACh EC20; 0% = ACh EC20, 100% = maximal ACh | activation, % at 3 µM | 360,000 compounds, 0.088% hits | AID 588819, 2011; in the data active means activation above about 19%, passing the limit was not always enough
# TAAR1 agonist: human TAAR1 agonists, primary screen, Fluo-8 calcium fluorescence, CHO RD-HGA16 cells. Trace amine-associated receptor 1 (Homo sapiens), Q96RJ0. vehicle wells 0%, saturating PEA agonist 100%. activation, % at 3 µM. 360,000 compounds, 0.99% hits. AID 624467, 2012;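 active means activation above the mean activation of all test compounds in the run plus 3 SD, cut at about 38% in these data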
#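 Assay system – CHO-derived RD-HGA16 cells with stable Gα16 and human TAAR1 · Compound dosing – one-point dosing at 3 µM (nominal) · Incubation – 17-24 h seeding, 75 min 37 °C dye, 30 min RT · Measured by – kinetic Fluo-8 calcium fluorescence · Control set – DMSO vehicle as 0%, PEA at EC100 as 100% · Repeats – single well for each compound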
# OPRM1 ag: OPRM1 agonists via beta-arrestin recruitment, confirmation, counter-screen for mouse HTR2A agonist project, cell-based, luminescence, single concentration; shares compounds with HTR2A ag; U2OS OPRM1 beta-arrestin PathHunter; DMSO 0%, DAMGO 9.3 µM 100%; activation, % at 9.3 µM; 2,300 compounds, 5.3% hits; AID 624380, 2012;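 active means mean activation above the mean of DMSO-only wells plus 3 SD, cut at about 0.5% in these data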
# HTR2A ag conf: mouse HTR2A agonists, beta-arrestin recruitment, confirmation, cell-based, luminescence, CHO-K1 PathHunter, triplicate; shares compounds with HTR2A ag; DMSO 0%, 30 µM serotonin 100%; activation, % at 7.6 µM; 2,300 compounds, 19% hits; AID 624381, 2012;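 active means mean activation across triplicates above the hit threshold derived in the original primary screen, cut at about 15% in these data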
# Numbers without * were called inactive; / = no result shown.
SMILES,TAAR1 antagonist,HTR2A ag,CHRM1 agonist,M1 antag,CHRM1 PAM,TAAR1 agonist,OPRM1 ag,HTR2A ag conf
N#Cc1ccccc1S(=O)(=O)N1CCN(C(=O)c2cn(-c3ccccc3)nc2-c2cccnc2)CC1,8,2,-8,-11,8,1,/,/
Cc1cccc(NC2=NCC(=O)N2Cc2cccs2)c1,-12,3,-3,1,3,-1,/,/
COc1ccccc1Nc1nc(N)nc(CSc2nncn2C)n1,-5,15*,-3,4,4,6,0,3
C[C@H](O)[C@@H]1CN2CCc3c([nH]c4ccccc34)[C@@H]2C[C@@H]1N(C)C(=O)Nc1ccc(Br)cc1,23,16*,-4,21,-14,15,/,27*
CCC1(C2=CCCCC2)C(=O)NC(=S)N=C1N (stereo unspecified),-2,-2,-4,-25,13,1,/,/
CC(C)NC(=O)C(c1ccc(F)cc1)N(C(=O)CCC(=O)Nc1ccccn1)c1cccc(F)c1 (stereo unspecified),3,-2,-2,-7,15,4,/,/
CC(=O)c1cccc(CN2CCC(CO)(CCOc3ccccc3)CC2)c1,8,-3,-9,-4,-1,0,/,/
CC(C)(C)NC(=O)CN(C(=O)CNC(=O)c1cccs1)c1ccccc1F,-12,16*,-1,-4,4,2,0,4
CC(=O)N1CCC(N2CCN(c3ccccc3F)CC2)CC1,6,26*,-4,11,-7,5,0,64*
CCN(CC)S(=O)(=O)c1cccc(NC(=O)CN2C(=O)c3ccc([N+](=O)[O-])cc3C2=O)c1,-10,18*,-10,7,3,7,0,-1
O=C(CCNS(=O)(=O)c1ccc(F)c(Cl)c1)NCc1ccccc1F,13,-5,-2,14,-5,-1,/,/
CCOc1cc(CN2CCN(C(=O)c3ccco3)CC2)ccc1OC,22,18*,-3,3,5,6,-1,71*
CCC1CN(C(=O)N2CCC(C(=O)NCc3ccccc3C)CC2)c2ccccc2O1 (stereo unspecified),16,0,1,6,-6,5,/,/
Cc1ccc(S(=O)(=O)N(C)CCN(C)S(=O)(=O)c2ccc(C)cc2)cc1,-3,1,5,-6,5,0,/,/
O=C(NC1CCCCC1)N1CCNCC1,-2,14*,-3,3,-1,4,-1,-2
CCOC(=O)c1nc(C)sc1-c1ccnn1S(=O)(=O)c1cccc(Cl)c1,-19,-1,-4,-5,-1,3,/,/
CCCCCCCCNC(CO)(CO)CO,-20,5,-1,-11,14,11,/,/
CC1Cc2ccccc2N1C(=O)COC(=O)c1c2c(nc3ccccc13)CCCCC2 (stereo unspecified),42,1,-8,25,-15,1,/,/
COC(=O)c1cc2c(c3c4cc(C)ccc4n(S(=O)(=O)c4ccc(C)cc4)c13)C(=O)N(Cc1ccccc1OC)C2,-27,/,/,/,/,-1,/,/
COc1ccc(N(CC(=O)NC2CCCCC2C)S(=O)(=O)c2c(C)nn(C)c2C)cc1 (stereo unspecified),-7,4,-4,-7,2,3,/,/
CC1=C(C(=O)N(C)C)CC(CC(=O)NCc2cccs2)C(=O)N1CCCN1CCCC1=O (stereo unspecified),-13,2,-2,-17,11,7,/,/
Cc1cc(C)c(C#N)c(OCC2CCCO2)n1 (stereo unspecified),-5,15*,-7,-10,6,-1,-1,-1
COc1cc(OC)nc(NC(=O)CS(=O)(=O)c2ccccc2)n1,-4,16*,-1,-10,9,4,0,3
C(=N\Nc1nc(N2CCCC2)nc(N2CCCC2)n1)/c1cccnc1,-8,15*,-4,-7,6,2,0,-1
O=C(NCc1ccc(F)cc1)C1CCCN(S(=O)(=O)c2cccc3nonc23)C1 (stereo unspecified),-16,17*,5,-4,17,0,-1,-4
SMILES,TAAR1 antagonist,HTR2A ag,CHRM1 agonist,M1 antag,CHRM1 PAM,TAAR1 agonist,OPRM1 ag,HTR2A ag conf
Cc1nc2cc(-c3ccc(Br)cc3)[nH]n2c(=O)c1Cl,-20,18*,-2,-11,5,2,-1,-3
Cc1nnsc1C(=O)NC1CCCc2c1cnn2-c1ccc(C(C)(C)C)cc1 (stereo unspecified),16,14*,0,25,-6,-1,0,2
OC(c1ccc(F)cc1)c1nc(-c2cccc(C(F)(F)F)c2)cs1 (stereo unspecified),2,23*,-5,-19,6,-1,0,-6
C[C@@H]1CN([C@@H](C)CO)C(=O)CCCn2cc(nn2)CO[C@H]1CN(C)C(=O)Nc1ccnc(N2CCOCC2)c1,-28,/,/,/,/,3,/,/
COc1ccccc1NC(=O)c1ccc2c(c1)C(=O)N(Cc1ccco1)C2=O,-11,12,0,-19,10,1,/,/
CC(C)(C)c1ccc(-c2cc(C(=O)NNC(=O)Nc3ccccc3)c3ccccc3n2)cc1,14,3,2,-27,12,0,/,/
Cc1ccc(OCC(=O)Nc2cccc(S(=O)(=O)N3CCCC3)c2)cc1C,10,2,-4,3,-2,1,/,/
O=C(CN(C(=O)c1csnn1)c1ccc2c(c1)OCCO2)NCc1ccccc1,11,15*,-1,1,10,1,-1,-4
CC(=O)N1CCN(C(=O)c2ccco2)CC1,0,3,-3,-1,0,4,/,/

# Screening results from PubChem.
